From ChEMBL document CHEMBL1177885, “Synthesis and biological activity of 2-(trifluoromethyl)-1H-benzimidazole derivatives against some protozoa and Trichinella spiralis” (Eur J Med Chem, 2010)
Calls of active or inactive are those of the source. The calls are words filed in the database; no cut-off is given here.

Key:
[1] = tested on: Giardia intestinalis; assay: Antiprotozoal activity against Giardia intestinalis IMSS:0989:1 after 48 hrs; assay type: functional, organism-based; conditions: Giardia duodenalis, IMSS:0989:1, 48 h
How it was run: (§1)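 Trophozoites were grown in modified TYI-S-33 with 10% calf serum, with bovine bile added for Giardia. 5 × 10⁴ trophozoites (Giardia, Trichomonas) or 6 × 10³ (Entamoeba) were exposed to increasing concentrations for 48 h at 37 °C, with DMSO as negative control. Cells were washed, regrown 48 h drug-free, and counted. IC50 was by Probit analysis, in triplicate, repeated at least twice.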

[2] = tested on: Entamoeba histolytica; assay: Antiprotozoal activity against Entamoeba histolytica HM-1:IMSS after 48 hrs; assay type: functional, organism-based; how it was run: as §1
[3] = tested on: Trichomonas vaginalis; assay: Antiprotozoal activity against Trichomonas vaginalis G3 after 48 hrs; assay type: functional, organism-based; conditions: G3, 48 h; how it was run: as §1
[4] = tested on: Leishmania mexicana; assay: Antileishmanial activity against Leishmania mexicana MHOM/MX92/UAY68 after 48 hrs; assay type: functional, organism-based; conditions: MHOM/MX92/UAY68, 48 h
How it was run: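 Promastigotes at 2 × 10⁴/mL in RPMI 1640 with 10% FBS, 26 °C, were exposed to 0.1, 0.5, 1.5, 10 and 20 (final) of compound, with DMSO as negative control. Each concentration was run in triplicate. Parasites were fixed in 0.14 M NaCl/3.7% formaldehyde and counted in a Neubauer chamber.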

[5] = tested on: Trichinella spiralis; assay: Antitrichinellosis activity against Trichinella spiralis ML assessed as reduction of parasites viability at 0.18 uM after 3 days by MTT assay; assay type: functional
How it was run: (§2)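 1000 muscle larvae per well in RPMI 1640 were exposed to 0.18, 0.37 or 1.80 compound for 3 days at 37 °C in humid 5% CO2, with medium and compound renewed daily. Viability was read by MTT colorimetry as percent reduction of metabolic activity.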

[6] = tested on: Trichinella spiralis; assay: Antitrichinellosis activity against Trichinella spiralis ML assessed as reduction of parasites viability at 0 37 uM after 3 days by MTT assay; assay type: functional; how it was run: as §2
[7] = tested on: Trichinella spiralis; assay: Antitrichinellosis activity against Trichinella spiralis ML assessed as reduction of parasites viability at 1.8 uM after 3 days by MTT assay; assay type: functional; how it was run: as §2
[8] = tested on: Trichinella spiralis; assay: Antitrichinellosis activity against adult phase of Trichinella spiralis ML infected in mouse assessed as reduction of parasites level at 75 mg/kg administered 3 days after postinfection measured after 6 days relative to control; assay type: functional; parameters: scale not given: the % may be the effect or the level left
How it was run: (§3)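 Groups of six mice were infected with 800 muscle larvae and given a single dose on day 3 post-infection. Mice were killed on day 6 post-infection and intestinal adults recovered. Read-out was percent adult load reduction.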

[9] = tested on: Trichinella spiralis; assay: Antitrichinellosis activity against muscle larvae pahse of Trichinella spiralis ML larvae infected in mouse assessed as reduction of parasites level at 75 mg/kg administered for 7 consecutive days from day 28 postinfection measured on day 7 relative to control; assay type: functional; parameters: scale not given: the % may be the effect or the level left
How it was run: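 Groups of 10 mice were infected with 800 muscle larvae and treated at 75 mg/Kg from day 28 post-infection for 7 consecutive days. Mice were killed 7 days after treatment and muscle larvae recovered. Read-out was percent larval load reduction.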

[10] = tested on: Trichinella spiralis; assay: Antitrichinellosis activity against adult phase of Trichinella spiralis ML infected in mouse assessed as reduction of parasites level at 50 mg/kg administered 3 days after postinfection measured after 6 days relative to control; assay type: functional; parameters: scale not given: the % may be the effect or the level left; how it was run: as §3

SMILES	IC50 [1] [nM]	IC50 [2] [nM]	IC50 [3] [nM]	IC50 [4] [nM]	Activity [5] [%]	Activity [6] [%]	Activity [7] [%]	Activity [8] [%]	Activity [9] [%]	Activity [10]
Cn1c(C(F)(F)F)nc2ccc(Oc3cccc(Cl)c3Cl)cc21	63	19	110	4100	44	48	67			
FC(F)(F)c1nc2cc(Oc3cccc(Cl)c3Cl)ccc2[nH]1	54	18	535		20	24	29			
Cc1ncc([N+](=O)[O-])n1CCO [METRONIDAZOLE]			216							
Cn1c(C(F)(F)F)nc2cc(Cl)c(Oc3cccc4ccccc34)cc21	12	17	451	50100	6	14	18			
Cn1c(C(F)(F)F)nc2cc(Oc3cccc(Cl)c3Cl)ccc21	30	9	16	24000	54	62	80	58	46	
FC(F)(F)c1nc2cc(Oc3cccc(Cl)c3Cl)c(Cl)cc2[nH]1	31	20								
Cn1c(C(F)(F)F)nc2cc(Cl)ccc21			238				39			
CCCSc1ccc2[nH]c(NC(=O)OC)nc2c1 [ALBENDAZOLE]					58.6	61.9	67	73	63	62%
FC(F)(F)c1nc2cc(Oc3cccc4ccccc34)c(Cl)cc2[nH]1	5	19	86	13800	43	50	65	80	40	69%
Cn1c(C(F)(F)F)nc2cc(Oc3cccc4ccccc34)c(Cl)cc21	23	38	970	65200	15	29	63	36	64	inactive
FC(F)(F)c1nc2cc(Cl)c(Cl)cc2[nH]1			235	20800			19			
CSc1nc2cc(Oc3cccc4ccccc34)c(Cl)cc2[nH]1									24	28%
N=C(N)c1ccc(OCCCCCOc2ccc(C(=N)N)cc2)cc1 [PENTAMIDINE]				2420						
CSc1nc2cc(Cl)c(Oc3cccc(Cl)c3Cl)cc2[nH]1 [TRICLABENDAZOLE]								7	25	41%
